Activity calls are given as the source filed them. The rule behind the calls is not given here.
What was measured:
[1] = biological target: T1, Potassium channel subfamily K member 2 (Homo sapiens) (UniProt O95069); assay: (§1) Activation of recombinant human TREK1 expressed in HEK293T cells assessed as increase in K+ current amplitude by whole cell voltage clamp electrophysiological analysis; assay type: cell-based
T1 sequence (whole entry): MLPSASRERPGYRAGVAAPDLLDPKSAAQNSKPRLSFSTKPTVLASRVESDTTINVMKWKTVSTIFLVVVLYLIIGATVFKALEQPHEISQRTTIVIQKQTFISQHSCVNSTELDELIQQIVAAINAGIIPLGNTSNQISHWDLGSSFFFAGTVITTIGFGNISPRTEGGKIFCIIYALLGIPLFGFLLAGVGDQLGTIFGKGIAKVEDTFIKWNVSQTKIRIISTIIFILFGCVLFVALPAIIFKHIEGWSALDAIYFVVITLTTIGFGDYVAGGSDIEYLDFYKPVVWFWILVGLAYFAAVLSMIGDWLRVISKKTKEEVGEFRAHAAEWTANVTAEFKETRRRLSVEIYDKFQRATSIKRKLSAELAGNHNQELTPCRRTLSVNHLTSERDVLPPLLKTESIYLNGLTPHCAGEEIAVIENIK
Summary of the method: (§2)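 Transiently transfected HEK-293T cells, whole-cell voltage clamp. Held at -60 mV, 500-ms ramp -120 to +60 mV. Pipette (mM) 140 KCl, 5 EGTA, 10 HEPES, pH 7.4; external 145 NaCl, 4 KCl, pH 7.3. Compound diluted from 10 mM DMSO stock and applied extracellularly. Current increase over control fitted to concentration–response curves for EC50.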

[2] = biological target: T2, Potassium channel subfamily K member 2 (Homo sapiens, UniProt O95069); assay: as §1; assay type: cell-based; summary of the method: as §2
T2 sequence (O95069 whole entry): T1 sequence (whole entry)

[3] = biological target: T1, Potassium channel subfamily K member 2 (Homo sapiens); assay: Activation of recombinant human TREK1 expressed in HEK293T cells assessed as change in single channel conductance by outside-out patch electrophysiological analysis; assay type: cell-based
Summary of the method: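 Outside-out patches from HEK-293T cells transfected with human TREK-1 (pEGFP-N1). Pipettes 7–15 MΩ. Open probability measured at -60 and +60 mV. Conductance taken as first open-state current amplitude divided by voltage at ±60 mV.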

[4] = biological target: T3, Potassium channel subfamily K member 18 (Homo sapiens) (UniProt Q7Z418); assay: Activation of recombinant human TRESK expressed in HEK293T cells assessed as increase in K+ current amplitude at 10 uM by whole cell voltage clamp electrophysiological analysis; assay type: cell-based
T3 sequence (whole entry): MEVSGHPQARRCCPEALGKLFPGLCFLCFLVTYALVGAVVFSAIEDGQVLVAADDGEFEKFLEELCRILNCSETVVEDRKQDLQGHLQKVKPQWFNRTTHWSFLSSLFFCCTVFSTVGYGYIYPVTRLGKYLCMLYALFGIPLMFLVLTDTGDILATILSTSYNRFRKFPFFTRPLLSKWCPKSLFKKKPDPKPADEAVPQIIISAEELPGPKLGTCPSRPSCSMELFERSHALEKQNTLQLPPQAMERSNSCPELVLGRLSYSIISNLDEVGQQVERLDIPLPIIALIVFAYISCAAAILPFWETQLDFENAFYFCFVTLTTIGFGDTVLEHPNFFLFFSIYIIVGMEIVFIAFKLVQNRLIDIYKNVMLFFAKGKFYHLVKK
Summary of the method: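 HEK-293T cells transiently transfected with the human K2P channel. Whole-cell clamp at -60 mV, 500-ms ramp -120 to +60 mV. Pipette 140 KCl (pH 7.4), external 145 NaCl/4 KCl (pH 7.3). Compound 10 μM, diluted from 10 mM DMSO stock into external solution.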

[5] = biological target: T4, Potassium channel subfamily K member 2 (Rattus norvegicus) (UniProt Q920B6); assay: Activation of TREK in depolarized Sprague-Dawley rat DRG neurons assessed as reversal potential of K+ current at 10 uM by whole cell voltage clamp electrophysiological analysis
T4 sequence (whole entry): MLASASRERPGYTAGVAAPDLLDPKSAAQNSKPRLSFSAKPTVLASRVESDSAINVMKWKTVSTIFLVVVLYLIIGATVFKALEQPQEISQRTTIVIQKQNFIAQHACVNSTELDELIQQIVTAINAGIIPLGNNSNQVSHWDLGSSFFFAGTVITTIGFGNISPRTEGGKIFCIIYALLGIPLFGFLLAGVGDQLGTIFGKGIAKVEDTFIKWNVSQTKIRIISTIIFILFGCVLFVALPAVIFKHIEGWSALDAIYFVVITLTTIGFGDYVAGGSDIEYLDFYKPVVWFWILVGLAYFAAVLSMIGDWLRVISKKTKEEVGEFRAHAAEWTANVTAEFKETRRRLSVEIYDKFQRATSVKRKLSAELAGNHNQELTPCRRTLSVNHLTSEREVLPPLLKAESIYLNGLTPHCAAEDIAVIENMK
Summary of the method: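 Rat DRG neurons, whole-cell voltage clamp in 3 mM external K⁺. Voltage ramps -20 to -120 mV before and during 10 μM compound. The compound-sensitive current was obtained by subtraction, and its reversal potential was read where it could be resolved (4 cells).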

Cc1ccc2nc(-c3ccc(NC(=O)[C@@H]4CC[C@H](C(=O)O)C4)cc3)sc2c1
Activity [1]: Dose-dependent effect | EC50 [2]: 12.8 µM | Activity [3]: inactive | Activity [4]: Active | Activity [5]: -75 mV

From ChEMBL document CHEMBL4354866, “TREK Channel Family Activator with a Well-Defined Structure-Activation Relationship for Pain and Neurogenic Inflammation” (J Med Chem, 2020)
